{"data": "Measured values from different studies", "observed": "cell growth or viability", "note": "Protocols differ between the studies behind these lines."}
{"Compound": "Cc1nc(C(CN)NC(=O)C(=O)Nc2ccc3c(c2)OCO3)sc1CO (stereo not drawn)", "cell line": "TZM-bl", "assay": "MTS", "setting": "72 h", "quantity": "CC50", "value": "≥ 750 µM"}
{"Compound": "C=C(C)[C@@H]1CC[C@]2(C(=O)O)CC[C@]3(C)[C@H](CC[C@@H]4[C@@]5(C)CC[C@H](O)C(C)(C)[C@@H]5CC[C@]43C)[C@@H]12", "cell line": "WS1", "setting": "48 h", "quantity": "IC50", "value": "36 µM"}
{"Compound": "C=C(C)C(CC=C(C)C)Cc1c(O)cc(OC)c2c1O[C@H](c1ccc(O)cc1O)CC2=O (single isomer, unassigned; (-))", "cell line": "MCF7", "assay": "MTT", "quantity": "IC50", "value": "23.2 µM"}
{"Compound": "C/C=C(/C)C(=O)O[C@@H]1[C@H](OC(C)=O)c2c(ccc3ccc(=O)oc23)OC1(C)C", "cell line": "HEp-2", "assay": "WST-1", "quantity": "IC50", "value": "53.5 µM"}
{"Compound": "O=[N+]([O-])c1ccc(-c2nc3cc(Cl)ccc3[nH]2)o1", "cell line": "HEp-2", "assay": "resazurin", "setting": "72 h", "quantity": "CC50", "value": "5 µM"}
{"Compound": "CSc1ccc(OCc2ncc([N+](=O)[O-])n2C)cc1", "cell line": "THP-1", "assay": "MTT", "setting": "72 h", "quantity": "CC50", "value": "> 62.5 µM"}
{"Compound": "O=c1oc2c(O)c(O)cc3c(=O)oc4c(O)c(O)cc1c4c23", "cell line": "TZM-bl", "assay": "MTT", "setting": "48 h", "quantity": "CC50", "value": "469 µg/mL"}
{"Compound": "CC(=O)O[C@@H]1c2c(ccc3ccc(=O)oc23)OC(C)(C)[C@@H]1OC(=O)C1(C)OC1C (stereo partly drawn)", "cell line": "MCF7", "assay": "WST-1", "quantity": "IC50", "value": "25.1 µM"}
{"Compound": "C=C(C)[C@H](CCC(C)(C)O)Cc1c(O)cc(OC)c2c1O[C@H](c1ccc(O)cc1O)CC2=O", "cell line": "MCF7", "assay": "MTT", "setting": "48 h", "quantity": "IC50", "value": "> 100 µM"}
{"Compound": "C/C(=C\\C(=O)OCCCCCCCCC(=O)O)C[C@@H]1OC[C@H](C[C@@H]2O[C@H]2[C@@H](C)[C@H](C)O)[C@@H](O)[C@H]1O", "cell line": "TZM-bl", "quantity": "CC50", "value": "> 100 µM"}
{"Compound": "CCCCCCCCCCCCCCCCOP(=O)([O-])OCC[N+](C)(C)C", "cell line": "THP-1", "setting": "72 h", "quantity": "CC50", "value": "> 40 µM"}
{"Compound": "O=[N+]([O-])c1ccc(-c2nc3cc(F)ccc3[nH]2)o1", "cell line": "HEp-2", "assay": "resazurin", "setting": "72 h", "quantity": "CC50", "value": "3.1 µM"}
{"Compound": "COc1cccc2c1C(=O)c1c(O)c3c(c(O)c1C2=O)C[C@@](O)(C(=O)CO)C[C@@H]3O[C@H]1C[C@H](N)[C@H](O)[C@H](C)O1", "cell line": "MCF7", "assay": "MTT", "setting": "25 µM, 48 h", "quantity": "viability", "value": "16%"}
{"Compound": "CC(=O)OC1c2c(ccc3ccc(=O)oc23)OC(C)(C)C1OC(=O)C(C)(O)C(C)O (stereo not drawn)", "cell line": "HEp-2", "assay": "WST-1", "quantity": "IC50", "value": "11.3 µM"}
{"Compound": "Cc1cn([C@H]2C[C@H](N=[N+]=[N-])[C@@H](CO)O2)c(=O)[nH]c1=O", "cell line": "TZM-bl", "assay": "MTT", "setting": "48 h", "quantity": "CC50", "value": "> 200 µg/mL"}
